Laboratory results: ChEMBL document CHEMBL2040727, “Substituted thiazoles VI. Synthesis and antitumor activity of new 2-acetamido- and 2 or 3-propanamido-thiazole analogs” (2012)

Legend:
Format in all cases: functional
SK-MEL-2 = assay: Growth inhibition of human SK-MEL-2 cells at 10 uM after 48 hrs by coulter counter analysis; conditions: SK-MEL-2, 48 h, read-out: GI
In short: (§1)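 Single-dose NCI 60-line panel screen of test compounds. Cells grown in RPMI 1640 with 10% FBS. Compounds dissolved in DMSO, then diluted in phosphate buffer saline (final DMSO below 1%). Wells run in duplicate at 6 × 10⁴ cells/ml. Controls held PBS and DMSO at matching dilutions. Incubation 48 h at 37 °C under humidified 5% CO2. Cells diluted tenfold in saline and counted by Coulter counter. Percent growth inhibition taken from mean-graph of treated-cell growth.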

HOP-92 = assay: Growth inhibition of human HOP92 cells at 10 uM after 48 hrs by coulter counter analysis; conditions: HOP-92, 48 h, read-out: GI; in short: as §1
SK-MEL-5 = assay: Growth inhibition of human SK-MEL-5 cells at 10 uM after 48 hrs by coulter counter analysis; conditions: SK-MEL-5, 48 h, read-out: GI; in short: as §1
DU-145 = assay: Growth inhibition of human DU145 cells at 10 uM after 48 hrs by coulter counter analysis; conditions: DU-145, 48 h, read-out: GI; in short: as §1
M14 = assay: Growth inhibition of human M14 cells at 10 uM after 48 hrs by coulter counter analysis; conditions: M14, 48 h, read-out: GI; in short: as §1
KM12 = assay: Growth inhibition of human KM12 cells at 10 uM after 48 hrs by coulter counter analysis; conditions: KM12, 48 h, read-out: GI; in short: as §1
K562 = assay: Growth inhibition of human K562 cells at 10 uM after 48 hrs by coulter counter analysis; conditions: K562, 48 h, read-out: GI; in short: as §1
SR = assay: Growth inhibition of human SR cells at 10 uM after 48 hrs by coulter counter analysis; conditions: read-out: GI
In short: (§2)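 Single-dose screen in the NCI 60 cell line panel. Cells grown in RPMI 1640 with 10% FBS. Compounds dissolved in DMSO and diluted in phosphate buffered saline, final DMSO under 1%. Duplicate wells seeded from culture at 6 × 10⁴ cells/ml. Incubated 48 h at 37 °C, humidified, 5% CO2. Cells diluted tenfold in saline and Coulter-counted. Percent growth inhibition computed against PBS/DMSO controls.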

U-251 = assay: Growth inhibition of human U251 cells at 10 uM after 48 hrs by coulter counter analysis; conditions: U-251, 48 h, read-out: GI; in short: as §2
HCT-15 = assay: Growth inhibition of human HCT15 cells at 10 uM after 48 hrs by coulter counter analysis; conditions: HCT-15, 48 h, read-out: GI; in short: as §1
SF-539 = assay: Growth inhibition of human SF539 cells at 10 uM after 48 hrs by coulter counter analysis; conditions: SF-539, 48 h, read-out: GI; in short: as §1
PC-3 = assay: Growth inhibition of human PC3 cells at 10 uM after 48 hrs by coulter counter analysis; conditions: PC-3, 48 h, read-out: GI; in short: as §1
NCI-H460 = assay: Growth inhibition of human NCI-H460 cells at 10 uM after 48 hrs by coulter counter analysis; conditions: NCI-H460, 48 h, read-out: GI; in short: as §1
UO-31 = assay: Growth inhibition of human UO31 cells at 10 uM after 48 hrs by coulter counter analysis; conditions: UO-31, 48 h, read-out: GI; in short: as §2
SW-620 = assay: Growth inhibition of human SW620 cells at 10 uM after 48 hrs by coulter counter analysis; conditions: SW-620, 48 h, read-out: GI; in short: as §2
NCI-H322M = assay: Growth inhibition of human NCI-H322M cells at 10 uM after 48 hrs by coulter counter analysis; conditions: read-out: GI; in short: as §1
A549 = assay: Growth inhibition of human A549/ATCC cells at 10 uM after 48 hrs by coulter counter analysis; conditions: A549, 48 h, read-out: GI; in short: as §1
OVCAR-4 = assay: Growth inhibition of human OVCAR4 cells at 10 uM after 48 hrs by coulter counter analysis; conditions: OVCAR-4, 48 h, read-out: GI; in short: as §1
RPMI-8226 = assay: Growth inhibition of human RPMI8226 cells at 10 uM after 48 hrs by coulter counter analysis; conditions: RPMI-8226, 48 h, read-out: GI; in short: as §1
UACC-62 = assay: Growth inhibition of human UACC62 cells at 10 uM after 48 hrs by coulter counter analysis; conditions: UACC-62, 48 h, read-out: GI; in short: as §2
CCRF-CEM = assay: Growth inhibition of human CCRF-CEM cells at 10 uM after 48 hrs by coulter counter analysis; conditions: read-out: GI; in short: as §1
MCF7 = assay: Growth inhibition of human MCF7 cells at 10 uM after 48 hrs by coulter counter analysis; conditions: MCF7, 48 h, read-out: GI; in short: as §1
HCT-116 = assay: Growth inhibition of human HCT116 cells at 10 uM after 48 hrs by coulter counter analysis; conditions: HCT-116, 48 h, read-out: GI; in short: as §1
RXF 393 = assay: Growth inhibition of human RXF393 cells at 10 uM after 48 hrs by coulter counter analysis; conditions: RXF 393, 48 h, read-out: GI; in short: as §1
MOLT-4 = assay: Growth inhibition of human MOLT4 cells at 10 uM after 48 hrs by coulter counter analysis; conditions: MOLT-4, 48 h, read-out: GI; in short: as §1
ACHN = assay: Growth inhibition of human ACHN cells at 10 uM after 48 hrs by coulter counter analysis; conditions: read-out: GI; in short: as §1
HT-29 = assay: Growth inhibition of human HT-29 cells at 10 uM after 48 hrs by coulter counter analysis; conditions: HT-29, 48 h, read-out: GI; in short: as §1
A498 = assay: Growth inhibition of human A498 cells at 10 uM after 48 hrs by coulter counter analysis; conditions: A498, 48 h, read-out: GI; in short: as §1
HL-60(TB) = assay: Growth inhibition of human HL-60(TB) cells at 10 uM after 48 hrs by coulter counter analysis; conditions: HL-60, 48 h, read-out: GI
In short: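 Cells grown in RPMI 1640 with 10% FBS. Compound was dissolved in DMSO and diluted in PBS (under 1% DMSO final), then added in duplicate wells to culture at 6 × 10⁴ cells/ml. PBS/DMSO vehicle controls were included. Incubated at 37 °C, humidified 5% CO₂, for 48 h. Cells were diluted 10-fold in saline and Coulter-counted. Single-dose NCI-60 screen, read as percent growth inhibition.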

SNB-75 = assay: Growth inhibition of human SNB75 cells at 10 uM after 48 hrs by coulter counter analysis; conditions: SNB-75, 48 h, read-out: GI; in short: as §2
SF-295 = assay: Growth inhibition of human SF295 cells at 10 uM after 48 hrs by coulter counter analysis; conditions: SF-295, 48 h, read-out: GI; in short: as §1
HCC 2998 = assay: Growth inhibition of human HCC2998 cells at 10 uM after 48 hrs by coulter counter analysis; conditions: HCC 2998, 48 h, read-out: GI; in short: as §1
T47D = assay: Growth inhibition of human T47D cells at 10 uM after 48 hrs by coulter counter analysis; conditions: read-out: GI; in short: as §2
NCI-H23 = assay: Growth inhibition of human NCI-H23 cells at 10 uM after 48 hrs by coulter counter analysis; conditions: NCI-H23, 48 h, read-out: GI; in short: as §1

Compound	inhibition of growth at 10 µM (SK-MEL-2) [%]	inhibition of growth at 10 µM (HOP-92) [%]	inhibition of growth at 10 µM (SK-MEL-5) [%]	inhibition of growth at 10 µM (DU-145) [%]	inhibition of growth at 10 µM (M14) [%]	inhibition of growth at 10 µM (KM12) [%]	inhibition of growth at 10 µM (K562) [%]	inhibition of growth at 10 µM (SR) [%]	inhibition of growth at 10 µM (U-251) [%]	inhibition of growth at 10 µM (HCT-15) [%]	inhibition of growth at 10 µM (SF-539) [%]	inhibition of growth at 10 µM (PC-3) [%]	inhibition of growth at 10 µM (NCI-H460) [%]	inhibition of growth at 10 µM (UO-31) [%]	inhibition of growth at 10 µM (SW-620) [%]	inhibition of growth at 10 µM (NCI-H322M) [%]	inhibition of growth at 10 µM (A549) [%]	inhibition of growth at 10 µM (OVCAR-4) [%]	inhibition of growth at 10 µM (RPMI-8226) [%]	inhibition of growth at 10 µM (UACC-62) [%]	also measured
CN1CCN(CCC(=O)Nc2nc(-c3ccccc3)cs2)CC1	< 10	24.5	< 10	< 10	< 10	< 10	< 10	< 10	< 10	< 10	< 10	10.9	< 10	54	< 10	< 10	< 10	< 10	11.7	11.1	inhibition of growth at 10 µM (CCRF-CEM): 14.4%; inhibition of growth at 10 µM (MCF7): 11.8%; inhibition of growth at 10 µM (HCT-116): < 10%; inhibition of growth at 10 µM (RXF 393): 11.1%; inhibition of growth at 10 µM (MOLT-4): 35.7%; inhibition of growth at 10 µM (ACHN): < 10%; inhibition of growth at 10 µM (HT-29): < 10%; inhibition of growth at 10 µM (A498): < 10%; inhibition of growth at 10 µM (HL-60(TB)): 11.6%; inhibition of growth at 10 µM (SNB-75): 30.5%; inhibition of growth at 10 µM (SF-295): < 10%; inhibition of growth at 10 µM (HCC 2998): < 10%; inhibition of growth at 10 µM (T47D): < 10%; inhibition of growth at 10 µM (NCI-H23): < 10%
CCOC(=O)c1sc(NC(=O)C(C)N(CC)CC)nc1C (stereo not drawn)	< 10	< 10	< 10	< 10	< 10	< 10	< 10	< 10	< 10	< 10	< 10	< 10	< 10	< 10	< 10	< 10	< 10	< 10	< 10	< 10	inhibition of growth at 10 µM (CCRF-CEM): < 10%; inhibition of growth at 10 µM (MCF7): < 10%; inhibition of growth at 10 µM (HCT-116): < 10%; inhibition of growth at 10 µM (RXF 393): < 10%; inhibition of growth at 10 µM (MOLT-4): < 10%; inhibition of growth at 10 µM (ACHN): < 10%; inhibition of growth at 10 µM (HT-29): < 10%; inhibition of growth at 10 µM (A498): < 10%; inhibition of growth at 10 µM (HL-60(TB)): < 10%; inhibition of growth at 10 µM (SNB-75): 16.4%; inhibition of growth at 10 µM (SF-295): < 10%; inhibition of growth at 10 µM (HCC 2998): < 10%; inhibition of growth at 10 µM (T47D): < 10%; inhibition of growth at 10 µM (NCI-H23): < 10%
